The target in data set [1] is T1, CYP1A1 (Homo sapiens, UniProt P04798).
T1 sequence (P04798 1-512): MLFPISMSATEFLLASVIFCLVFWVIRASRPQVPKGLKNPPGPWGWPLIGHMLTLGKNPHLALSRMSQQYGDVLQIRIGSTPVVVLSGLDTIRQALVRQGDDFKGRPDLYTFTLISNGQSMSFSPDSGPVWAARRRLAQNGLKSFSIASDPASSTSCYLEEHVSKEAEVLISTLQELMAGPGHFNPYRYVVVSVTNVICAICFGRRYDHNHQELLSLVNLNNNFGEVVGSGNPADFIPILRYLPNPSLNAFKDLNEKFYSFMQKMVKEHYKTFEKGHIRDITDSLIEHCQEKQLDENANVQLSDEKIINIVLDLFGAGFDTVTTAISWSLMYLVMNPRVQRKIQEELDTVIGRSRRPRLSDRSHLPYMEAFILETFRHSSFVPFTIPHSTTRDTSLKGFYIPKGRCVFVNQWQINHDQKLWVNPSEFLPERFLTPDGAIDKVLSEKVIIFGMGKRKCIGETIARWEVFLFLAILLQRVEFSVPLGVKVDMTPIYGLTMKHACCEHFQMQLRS
Nature of the data set: EROD assay, recombinant human CYP1A1 inhibition. Type of data set: biochemical. In outline: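 Supersomes with P450 reductase. Test compound is taken from 10 mM DMSO stock into Tris–HCl pH 7.4 (final DMSO <1% v/v), at several concentrations. Methanol stop. Resorufin fluorescence read at ex 544/em 590 nm. IC50 from nonlinear regression, log(inhibitor) vs normalized response, variable slope.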

Data set [2] has as its system CYP1A2. Conditions: read-out: IC50 CYP1A2; recombinant human enzyme; cited from earlier work.
The subject of data set [3] is CYP1A1. The following applies: read-out: IC50 CYP1A1; cited from earlier work.
Another data set concerns the target T2, recombinant human CYP1B1 (Homo sapiens, UniProt Q16678).
T2 sequence (Q16678 1-543): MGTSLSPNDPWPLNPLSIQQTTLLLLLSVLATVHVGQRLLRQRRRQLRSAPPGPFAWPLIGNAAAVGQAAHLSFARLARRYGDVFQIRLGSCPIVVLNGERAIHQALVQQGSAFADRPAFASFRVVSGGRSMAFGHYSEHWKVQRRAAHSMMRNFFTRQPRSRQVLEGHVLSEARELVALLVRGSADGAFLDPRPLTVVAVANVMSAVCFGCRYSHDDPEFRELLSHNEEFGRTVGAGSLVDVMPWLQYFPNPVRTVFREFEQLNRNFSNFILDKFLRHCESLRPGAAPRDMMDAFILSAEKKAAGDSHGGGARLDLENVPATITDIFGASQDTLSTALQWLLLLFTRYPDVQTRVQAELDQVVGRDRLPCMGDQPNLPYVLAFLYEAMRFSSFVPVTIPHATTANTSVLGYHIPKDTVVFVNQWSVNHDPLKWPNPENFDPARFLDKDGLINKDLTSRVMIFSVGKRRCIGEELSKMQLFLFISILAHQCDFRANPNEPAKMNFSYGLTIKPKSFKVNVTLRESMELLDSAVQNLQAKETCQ
Nature of the data set: EROD assay, recombinant human CYP1B1 inhibition. Type of data set: biochemical. The following applies: for IC50 ratio 1A1/1B1: selectivity for CYP1B1 over CYP1A1; for IC50 ratio 1A2/1B1: selectivity for CYP1B1 over CYP1A2.

For data set [4], the target named is T3, CYP1A2 (Homo sapiens, UniProt P05177).
T3 sequence (P05177 2-516 limits assumed): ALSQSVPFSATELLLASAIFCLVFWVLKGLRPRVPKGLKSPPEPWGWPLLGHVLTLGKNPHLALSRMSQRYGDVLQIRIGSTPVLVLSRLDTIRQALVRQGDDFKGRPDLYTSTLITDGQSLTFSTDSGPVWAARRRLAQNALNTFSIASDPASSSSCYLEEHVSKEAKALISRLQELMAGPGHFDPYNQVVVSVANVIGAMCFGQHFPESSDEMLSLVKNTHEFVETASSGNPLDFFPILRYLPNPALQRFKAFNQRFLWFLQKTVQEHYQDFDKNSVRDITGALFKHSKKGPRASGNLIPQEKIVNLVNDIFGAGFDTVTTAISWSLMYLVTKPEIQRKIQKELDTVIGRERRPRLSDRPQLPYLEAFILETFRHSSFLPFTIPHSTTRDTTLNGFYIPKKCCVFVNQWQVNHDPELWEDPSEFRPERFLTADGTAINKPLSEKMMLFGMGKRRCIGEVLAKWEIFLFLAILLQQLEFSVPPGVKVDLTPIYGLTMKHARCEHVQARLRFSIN
The experiment in a line: EROD assay, recombinant human CYP1A2 inhibition. Type of data set: biochemical.

The test system of a further data set is MCF-7/1B1 cells. The format is cell-based, human. The method in brief:
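MCF-7/1B1 cells were made by incubating parental MCF-7 with 10 nM TCDD for five days, then seeded at about 3000 cells/well in RPMI 1640/10% FBS for 24 h. Screen: 20 μM docetaxel alone or with 10 μM test compound. […] MTT read at 490 nm. Non-linear regression fit; mean ± SD of three independent measurements; Student's t test.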

The test system of another data set is parental MCF-7 cells. The experiment in a line: MTT anti-proliferation assay in parental MCF-7 cells. The format is cell-based. The following applies: Homo sapiens, MCF7, read-out: IC50 of docetaxel in parental MCF-7 cells. In outline: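 Parental MCF-7 cells were grown in RPMI 1640 with 10% FBS at 37 °C and 5% CO2. About 3000 cells/well were seeded and left 24 h, then exposed to six docetaxel concentrations. MTT read-out was absorbance at 490 nm. IC50 came from non-linear regression (log inhibitor vs normalized response, variable slope).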
(In general: Tetrazolium dyes change colour on reduction, which living cells bring about.)

pIC50: −log10 of the molar value. Where two headings read alike, the source gives them in different places.

Broadly, the pIC50 is the negative decadic logarithm of the IC50, by convention in mol/L. By IC50 is commonly meant the concentration that gives 50% inhibition.

In the case of `O=c1cc(-c2ccccc2)oc2c1ccc1ccccc12` [ANF, α-Naphthoflavone], the negative-log IC50 (pIC50) on CYP1A1 [1] was 7.20; with CYP1A2 [2], […]; in the data set with CYP1A1 [3], 7.22.
For `O=c1c(O)c(-c2ccc(O)cc2)[nH]c2c1ccc1ccccc12` [Compound 3c, 3-Hydroxy-2-(4-hydroxyphenyl)benzo[h]quinolin-4(1H)-one], on recombinant human CYP1B1, the pIC50 is 6.85, the “IC50 ratio 1A1/1B1” value is on record as 3.7 and the “IC50 ratio 1A2/1B1” value is on record as more than 35.3. The pIC50 on CYP1A1 [1] is 6.28. The pIC50 on CYP1A2 [4] was less than 5.30.
The corresponding values for `O=c1c(O)c(-c2ccc(F)cc2)[nH]c2c1ccc1ccccc12` [Compound 3d, 2-(4-Fluorophenyl)-3-hydroxybenzo[h]quinolin-4(1H)-one] are 7.03, 3.6, more than 53.6, 6.48 and less than 5.30.
The like results for `O=c1cc(-c2ccccc2)[nH]c2c1ccc1ccccc12` [Compound 3e, 2-Phenylbenzo[h]quinolin-4(1H)-one] were, in that order, 7.76, 6.0, 27.9, 6.99 and 6.32.
Take `COc1cc(-c2ccccc2)nc2c1ccc1ccccc12` [Compound 4b, 4-Methoxy-2-phenylbenzo[h]quinoline]: at recombinant human CYP1B1 (EROD assay, 20 fmol CYP1B1, 150 nM 7-ER, 37 °C, 35 min), the “IC50 values (nM) 1B1” value was “no longer a CYP1 inhibitor”. The half-maximal inhibitory concentration (IC50) on recombinant human CYP1B1 (read-out: IC50 values (nM) 1B1, EROD assay, 20 fmol CYP1B1, 150 nM 7-ER, 37 °C, 35 min) is more than 5000 nM. Further, the IC50 at 15 min on CYP1A1 [1] (human, recombinant human CYP1A1 with P450 reductase (Supersomes), pH 7.4, probe 7-ethoxyresorufin (7-ER), 150 nM) is more than 5000 nM. The IC50 at 50 min at CYP1A2 [4] (human, recombinant human CYP1A2 with P450 reductase (Supersomes), pH 7.4, probe 7-ethoxyresorufin (7-ER), 150 nM) is more than 5000 nM.
Regarding `COc1cc2c(=O)cc(-c3ccccc3)[nH]c2c2c(OC)cccc12` [Compound 5a, 6,10-Dimethoxy-2-phenylbenzo[h]quinolin-4(1H)-one], the values for the pIC50 on recombinant human CYP1B1, on CYP1A1 [1] and on CYP1A2 [4] were 7.78, 7.90 and 6.83, respectively. The “IC50 ratio 1A1/1B1” value at recombinant human CYP1B1 worked out at 0.8. The “IC50 ratio 1A2/1B1” value on recombinant human CYP1B1 was determined as 8.9.
The like results for `COc1cc2c(=O)cc(-c3ccccc3F)[nH]c2c2c(OC)cccc12` [Compound 5b, 2-(2-Fluorophenyl)-6,10-dimethoxybenzo[h]quinolin-4(1H)-one] were, in that order, 7.55, 7.58, 6.76, 0.9 and 6.2.
The like results for `COc1cc2c(=O)cc(-c3cccc(F)c3)[nH]c2c2c(OC)cccc12` [Compound 5c, 2-(3-Fluorophenyl)-6,10-dimethoxybenzo[h]quinolin-4(1H)-one] were, in that order, 8.11, 7.41, 6.48, 5.0 and 42.4.
As to `COc1cc2c(=O)cc(-c3cccc(Cl)c3)[nH]c2c2c(OC)cccc12` [Compound 5d, 2-(3-Chlorophenyl)-6,10-dimethoxybenzo[h]quinolin-4(1H)-one], at recombinant human CYP1B1, the negative-log IC50 (pIC50) is 7.56, the “IC50 ratio 1A1/1B1” value was determined as 1.1 and the “IC50 ratio 1A2/1B1” value stood at 3.1. Besides, the pIC50 on CYP1A1 [1] was 7.53. In addition, the negative logarithm of the IC50 (pIC50) at CYP1A2 [4] is 7.07.
Take `COc1cc2c(=O)cc(-c3cccc(Br)c3)[nH]c2c2c(OC)cccc12` [Compound 5e, 2-(3-Bromophenyl)-6,10-dimethoxybenzo[h]quinolin-4(1H)-one]: the “IC50 ratio 1A1/1B1” value on recombinant human CYP1B1 is 5.5. Further, the “antiproliferative activity of the compound alone” value with MCF-7/1B1 cells (MCF-7/1B1 cells, varying concentrations, no docetaxel) is recorded as “a significant antiproliferative activity was not observed”.
Turning to `COc1cccc(-c2cc(=O)c3cc(OC)c4cccc(OC)c4c3[nH]2)c1` [Compound 5f, 6,10-Dimethoxy-2-(3-methoxyphenyl)benzo[h]quinolin-4(1H)-one], on recombinant human CYP1B1, the negative-log IC50 (pIC50) is 8.15, the “IC50 ratio 1A1/1B1” value is reported as 5.0 and the “IC50 ratio 1A2/1B1” value worked out at 26.8. Moreover, the pIC50 at CYP1A1 [1] was 7.45. Besides, at CYP1A2 [4], the negative logarithm of the IC50 (pIC50) is 6.72.
The corresponding values for `COc1cc2c(=O)cc(-c3ccc(C(F)(F)F)cc3)[nH]c2c2c(OC)cccc12` [Compound 5i, 6,10-Dimethoxy-2-(4-(trifluoromethyl)phenyl)benzo[h]quinolin-4(1H)-one] are 7.46, 8.7, 38.9, 6.52 and 5.87.
The corresponding values for `COc1cc(-c2cc(=O)c3cc(OC)c4cccc(OC)c4c3[nH]2)cc(OC)c1OC` [Compound 5j, 6,10-Dimethoxy-2-(3,4,5-trimethoxyphenyl)benzo[h]quinolin-4(1H)-one] are 6.79, 4.9, more than 30.5, 6.09 and less than 5.30.
With `CC(=O)O[C@@]12CO[C@@H]1C[C@H](O)[C@@]1(C)C(=O)[C@H](O)C3=C(C)[C@@H](OC(=O)[C@H](O)[C@@H](NC(=O)OC(C)(C)C)c4ccccc4)C[C@@](O)([C@@H](OC(=O)c4ccccc4)[C@H]21)C3(C)C` [docetaxel, reference compound], the “fold resistance of MCF-7/1B1 cells to docetaxel versus parental MCF-7 cells” value in the data set with MCF-7/1B1 cells is listed as 5 fold. Besides, the pIC50 with parental MCF-7 cells is 4.53.

(Values after PMC9080015 (RSC Advances, 2018).)
